Results pooled from the literature.
Each line is one published result; the experiments were not run side by side.
Target: Mitogen-activated protein kinase 11 (MAPK11, Homo sapiens, UniProt Q15759)

SMILES | test | setting | measurement | result
C#Cc1cnc(Nc2ccnc(CO)c2)nc1Nc1ccccc1S(C)(=O)=NC#N (stereo not shown) | cell-free assay | 1 µM | remaining signal | 82%
CC#CC(=O)N1CCC[C@H]1c1nc(-c2ccc(C(=O)Nc3ccccn3)cc2)c2c(N)nccn12 | enzyme activity, inhibitor | 1 µM | inhibition | 0%
Cc1ccc(NC(=O)c2ccnc(C(F)(F)F)c2)cc1-c1cc(OCCO)nc(N2CCOCC2)c1 | binding, competition with immobilised ligand | 1 µM | remaining binding | 34%
Cc1cc(O)c(-c2ccc([C@@H](C)CN(C)C)cc2)c2c1[nH]c(=O)c1sccc12 | enzyme activity, inhibitor | 0.1 µM | inhibition | 5.56%
CCCCC(=O)Nc1ccc(-c2ccc3ncn(CCC)c(=O)c3c2)cn1 | binding, competition with immobilised ligand | 0.5 µM | remaining binding | 87%
CC(C)S(=O)(=O)c1ccc2nccc(Nc3ccc4sc(C5CCCC5)nc4c3)c2c1 | enzyme activity, inhibitor | 1 µM | activity vs control | 108%
CN1CCN(C(=O)c2ccc(NC(=O)Nc3ccc(N(C)c4ccnc(Nc5ccc(CS(C)(=O)=O)cc5)n4)cc3)cc2)CC1 | binding, competition with immobilised ligand | 1 µM | remaining binding | 100%
N#Cc1ccc(NC(=O)Nc2ccccc2)cc1 | cell-free assay, competition with immobilised ligand | 25 µM | remaining binding | 100%
C=CC(=O)N1CCC[C@@H](n2nc(-c3ccc(Oc4ccccc4)cc3)c3c(N)ncnc32)C1 | enzyme activity, inhibitor | 1 µM | inhibition | 2%
C#Cc1cc(-c2cc(Nc3nc(N[C@@H](C)c4ccc(F)cn4)ncc3Cl)n[nH]2)ccc1C=O | enzyme activity, inhibitor | 0.2 µM | inhibition | 21.9%
